Test results: ChEMBL document CHEMBL4334439, “Discovery, Optimization, and Target Identification of Novel Potent Broad-Spectrum Antiviral Inhibitors” (J Med Chem, 2019)
Calls of active or inactive are those of the source. The rule behind the calls is not given here.

Experiments:
[1] = test system: Hepatitis C virus; assay: Antiviral activity against EGFP-fused HCV JFH-1 harboring K78E/E2-G451R/NS3-M260K/NS5A-T462I mutation infected in human Huh7.5.1 cells assessed as reduction in viral RNA level after 2 days in presence of IFNalpha by qRT-PCR analysis; format: functional, organism-based; details: Hepacivirus hominis
Summary of the method: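 Huh7.5.1 cells at 1×10^4/well, grown overnight at 37 °C. HCVcc was mixed with serially diluted compound (top 30 or 6 μM), given alone or with the named drug, and added to the cells. Viral RNA was read by qRT-PCR after 2 days. EC50 is the concentration giving 50% RNA reduction.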

[2] = Selectivity index, ratio of CC50 for MDCK cells to EC50 for Gaussia tagged A/PR/08/34(H1N1) virus infected in MDCK cells; format: toxicity, cell-based; details: dog, read-out: Ratio CC50/EC50
Summary of the method: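 MDCK cells seeded at 1×10^5/well overnight, infected with A/PR/08/34(H1N1)-Gaussia luciferase at MOI 0.1, then given 0.05–20 µM compound immediately. Virus read by luminescence or qRT-PCR at 24 hpi; EC50 at 50% signal reduction. CC50 by WST-1 (OD450/OD630) after 48 h of serially diluted compound.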

[3] = biological target: T1, Membrane protein MLC1 (Homo sapiens) (UniProt Q15049); assay: Binding affinity to MLC1 in human Huh7.5.1 cell lysate infected with HCV at 0.1 to 10 uM incubated for 1 hr followed by 10000 mJ/cm2 UV irradiation for 10 mins and subsequent addition of biotin-N3 measured after 1 hr by ABPP Gel-based by LC/MS/MS analysis; format: subcellular
T1 sequence (whole entry): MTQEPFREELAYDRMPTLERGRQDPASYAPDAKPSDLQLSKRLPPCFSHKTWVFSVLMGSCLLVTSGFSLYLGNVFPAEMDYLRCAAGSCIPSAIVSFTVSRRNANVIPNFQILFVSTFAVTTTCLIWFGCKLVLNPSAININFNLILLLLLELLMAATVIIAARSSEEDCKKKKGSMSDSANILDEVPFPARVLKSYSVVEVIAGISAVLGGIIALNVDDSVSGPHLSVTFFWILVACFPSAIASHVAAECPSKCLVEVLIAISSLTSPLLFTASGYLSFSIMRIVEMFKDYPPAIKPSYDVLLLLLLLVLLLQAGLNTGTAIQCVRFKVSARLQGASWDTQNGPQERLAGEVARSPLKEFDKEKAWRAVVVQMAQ

[4] = test system: Influenza A virus; assay: Antiviral activity against Gaussia tagged Influenza A virus (A/Puerto Rico/8/34(H1N1)) infected in MDCK cells assessed as inhibition of H1N1 replication measured at 24 hrs post infection by luciferase reporter gene assay; format: functional, organism-based; details: A/Puerto Rico/8/1934(H1N1)
Summary of the method: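 MDCK cells at 1×10^5/well, cultured overnight, were infected with A/PR/8/34(H1N1)-Gaussia luciferase at MOI 0.1. Compound (0.05–20 µM) was added immediately. Luminescence or qRT-PCR was read at 24 hpi; EC50 is 50% reduction.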

[5] = test system: Dengue virus; assay: Antiviral activity against DENV infected in human Huh7.5.1 cells assessed as inhibition of viral replication measured after 3 days by qRT-PCR analysis; format: functional, organism-based; details: Huh-7.5.1, 72 h
Summary of the method: (§1)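 Huh7.5.1 cells were infected with DENV II or ZIKV at MOI 0.1 and treated with compound. Viral RNA was quantified by qRT-PCR after 3 days. EC50 is 50% reduction of RNA level.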

[6] = test system: Huh7.5.1; assay: Cytotoxicity against human Huh7.5.1 cells infected with DENV assessed as decrease in cell viability after 48 hrs by WST1 assay; format: cell-based; details: Huh-7.5.1, 48 h
Summary of the method: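 Cells at 1×10^4/well, cultured overnight at 37 °C, were incubated 48 h with serially diluted compound. Viability was read by WST-1 absorbance (OD450/OD630).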

[7] = test system: Zika virus; assay: Antiviral activity against ZIKV infected in human Huh7.5.1 cells assessed as inhibition of viral replication measured after 3 days qRT-PCR analysis; format: functional, organism-based; details: Huh-7.5.1, 72 h; summary of the method: as §1
[8] = Selectivity index, ratio of CC50 for human Huh7.5.1 cells to EC50 for ZIKV infected in human Huh7.5.1 cells; format: toxicity, cell-based; details: read-out: Ratio CC50/EC50
Summary of the method: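 SI from two assays. Antiviral: Huh7.5.1 cells infected with DENV II or ZIKV at MOI 0.1; viral RNA measured by qRT-PCR after 3 days; EC50 taken at 50% RNA reduction. Cytotoxicity: cells seeded at 1×10^4/well, given serially diluted compound for 48 h, then WST-1 absorbance (OD450/OD630) read for CC50.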

In the case of `CCN(CC)c1ccc(Oc2ccc(-c3[nH]c4cccc(F)c4c(=O)c3C)cc2F)cc1`, the Activity [1] is reported as “Dose-dependent effect”, the selectivity ratio [2] is reported as greater than 10 and the Activity [3] is reported as “Active”. For the same molecule, the EC50 [4] was 0.24 µM, the EC50 [5] was 0.007 µM and the EC50 [6] was greater than 2.5 µM. For the same molecule, the EC50 [7] was 0.02 µM and the selectivity ratio [8] was greater than 125.
